M4 ag = CHRM4 agonism in calcium assay; P08173; CHO-K1 hM4/Gqi5, Fluo-8 calcium fluorescence; vehicle 0%, full acetylcholine response 100%; activation, % at 3 µM; 0.14% of 360,000 active; AID 624127;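 active = activation above the run mean over all test wells plus 3 SD, cut at about 32% in these data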;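 also: peak over basal fluorescence ratio per well then scaled between controls; 0% = DMSO wells and 100% = acetylcholine at EC100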
M5 ag = CHRM5 agonism in calcium assay | P08912 | CHO-K1 hM5 cells, Fluo-8 calcium fluorescence; 0% DMSO wells, 100% maximal acetylcholine response | activation, % at 3 µM | 0.19% of 360,000 active | AID 624037;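 active = activation above the run's mean over test compounds plus 3 SD, cut at about 23% in these data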;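 also: signal is peak over basal fluorescence ratio across the kinetic read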
Target sequence (P08912 whole entry, looked up): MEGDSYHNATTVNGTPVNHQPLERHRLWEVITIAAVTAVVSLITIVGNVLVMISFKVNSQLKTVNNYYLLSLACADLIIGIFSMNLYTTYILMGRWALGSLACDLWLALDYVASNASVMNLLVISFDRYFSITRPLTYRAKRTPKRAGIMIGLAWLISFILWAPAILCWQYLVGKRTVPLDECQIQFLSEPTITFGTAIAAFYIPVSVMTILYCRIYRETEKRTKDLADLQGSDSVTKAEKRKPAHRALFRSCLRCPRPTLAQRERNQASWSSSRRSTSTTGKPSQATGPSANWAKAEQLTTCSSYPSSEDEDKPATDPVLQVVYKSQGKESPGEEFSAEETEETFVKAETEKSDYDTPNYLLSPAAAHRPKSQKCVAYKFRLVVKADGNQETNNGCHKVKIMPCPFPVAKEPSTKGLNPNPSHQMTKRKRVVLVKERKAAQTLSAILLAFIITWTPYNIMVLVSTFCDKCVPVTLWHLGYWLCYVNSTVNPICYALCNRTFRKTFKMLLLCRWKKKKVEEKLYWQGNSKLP
M4 PAM = CHRM4 positive allosteric modulation; 0.4% of 360,000 active; P08173; activation, % at 3 µM; CHO-K1 hM4/Gqi5, Fluo-8 calcium fluorescence, ACh EC20; 0% = ACh EC20, 100% = maximal ACh;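 active = activation above its plate's cutoff, the mean activation of sample wells plus 3 SD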
CHRM5 antagonist = blocks acetylcholine activation of human M5 receptor; AID 624040; CHO-hM5 cells, Fluo-8 calcium fluorescence, ACh EC80; P08912; inhibition, % at 3 µM; 0.59% of 360,000 active;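 active = inhibition above a per-plate cutoff, the mean of that plate's test compounds plus 3 SD, cut at about 27% in these data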;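 also: 0% = acetylcholine EC80 with DMSO and 100% = DMSO without agonist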
M4 antag = blocks acetylcholine activation of human M4 receptor; inhibition, % at 3 µM; CHO-hM4 cells, ACh EC80, Fluo-8 calcium fluorescence; AID 624125; P08173; 0.73% of 360,000 active;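 active = inhibition above its plate's cutoff, the mean inhibition of sample wells plus 3 SD, cut at about 27% in these data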;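 also: 0% = acetylcholine EC80 with DMSO and 100% = DMSO without agonist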
M5 PAM = positive allosteric modulators of human muscarinic M5 receptor. P08912. CHO-K1 hM5, Fluo-8 calcium, ACh EC20 PAM; 0% = ACh EC20, 100% = ACh EC100. activation, % at 3 µM. 0.3% of 360,000 active;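 active = activation above the run cutoff, the mean activation of all test compounds plus 3 SD, cut at about 18% in these data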
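Probe or stimulus: acetylcholine, EC20 level; Assay system: human M5 receptor in CHO-K1 cells; Schedule: compound preincubation 140 s before EC20 acetylcholine addition; Technique: intracellular calcium via Fluo-8 fluorescence; Dosing: single-point, 3 µM nominal; Read-out basis: percent activation from peak-over-basal fluorescence ratio, scaled EC20-to-EC100 acetylcholine; Repeats: one well per compound, no replicates.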
* hit, by the source's call; ! = a repeat was not active. Most compounds without a hit are left out; they make up all but 1.9% or so of the library.

SMILES	M4 ag	M5 ag	M4 PAM	CHRM5 antagonist	M4 antag	M5 PAM
CCCC(CCC)C(=O)Nc1ccc2c(c1)N(C(=O)CN1CCN(C)CC1)c1ccccc1CC2	0.8	-10.8	-23.9	31.0*	43.8*	-18.6
CCOC(=O)C1CCCN(C(=S)Nc2cccc(Cl)c2C)C1 (centres undefined)	2.3	27.9*	-0.3	11.1	5.7	-17.1
COc1ccc(CNC(=O)CN(C(=O)CCC(=O)Nc2nccs2)c2ccc3c(c2)OCO3)cc1	1.5	-3.8	0.7	8.2	3.2	4.1
Cc1c(Cl)cccc1NC(=S)N1CCCCCC1	0.3	-1.6	5.2	-3.4	-3.4	12.2
CC1=C(C)CS(=O)N(S(=O)(=O)c2ccc(Cl)cc2)C1 (centres undefined)	9.9	24.9*	-14.8	3.1	47.6*	5.2
Cc1cc(C)nc(NC2=NCC(=O)N2c2cc(Cl)cc(Cl)c2)n1	1.1	-1.4	0.3	-2.3	6.6	7.2
CCOC(=O)c1sc(=S)n(-c2ccccc2Cl)c1SC	-0.6	-7.5	-15.6	22.8	54.3*	-26.5
CCCCCn1nnnc1-c1nc2cc(C)c(C)cc2[nH]c1=O	-0.2	2.4	3.5	2.9	-10.4	-3.0
COc1cc(NC(=O)CSc2nc3[nH]ncc3c(=O)n2-c2ccccc2)cc(OC)c1OC	0.4	4.4	3.3	4.2	-5.3	3.1
COc1ccccc1/C=C(\NC(=O)c1ccc(OC)c(OC)c1)C(=O)Nc1cc([N+](=O)[O-])ccc1C	2.6	0.3	2.8	-6.6	-6.3	-2.5
Cc1ccc(-c2cc(C(=O)Nc3cnn(C(C)C)c3)no2)cc1	7.1	26.1*	-3.5	-2.3	4.7	-13.7
CCCCCC[N+](C)(C)CC/C=C1/c2ccccc2Sc2ccc(Cl)cc21	-0.6	-18.2	-59.0	98.6*	98.9*	-32.8
COC(=O)c1ccc(N2CCOCC2)c(NC(=O)c2ccco2)c1	-0.1	-4.0	-7.7	2.5	28.5*	7.4
CC(NC=C1C(=O)OC(C)(C)OC1=O)C(=O)O (centres undefined)	0.7	-0.8	5.2	-1.5	-1.4	-4.4
O=C(Nc1cccc(Br)c1)c1ccc2c(c1)SC1=NS(=O)(=O)CCN12	0.7	0.6	22.6*	-0.1	-5.0	4.8
COc1ccc(CN2CCCC(C(=O)c3ccc(SC)cc3)C2)cc1Cn1cccn1 (centres undefined)	5.2	-19.8	-50.9	18.2	37.2*	-25.7
O=C(Oc1ccc(Br)cc1C(=S)N1CCOCC1)c1ccc(F)cc1	-0.3	-5.6	-0.1	8.5	-6.5	-2.9
CCC(C)N(C(=O)COC(=O)CCc1c[nH]c2ccccc12)C1CCS(=O)(=O)C1 (centres undefined)	4.1	-2.7	5.9	-13.8	-10.3	-1.9
Cc1cc(=O)n2nc(N3CCCC(C(=O)N4CCc5ccccc54)C3)sc2n1 (centres undefined)	-1.5	-7.9	-18.1	6.1	31.8*	-14.0
O=S(=O)(CCN1CCN(C(c2ccccc2)c2ccccc2)CC1)C(F)(F)F	1.5	-5.7	-15.4	44.8*	47.7*	-22.1
Cc1c(C(c2cc3c(cc2Br)OCO3)c2c(C)n(C)n(-c3ccccc3)c2=O)c(=O)n(-c2ccccc2)n1C	-0.5	-3.2	-28.5	-4.7	43.5*	0.0
CCCCCCN[C@H]1CCC2C3CC=C4C[C@@H](O)CC[C@]4(C)C3CC[C@@]21C (some centres undefined)	11.9	-9.7	-11.8	11.8	36.6*	-18.3
CCC(C)(C)c1ccc(OCCCC[n+]2cccc(C)c2)c(C(C)(C)CC)c1	1.6	-9.9	-16.5	27.6*	47.1*	-21.0
Cc1ccnc(Nc2nc(-c3ccccc3)cs2)c1	0.0	9.8	-10.9	-16.9	-4.1	21.9*
N#CC1=C(SCC(=O)NC2CC2)NC(=O)C(C#N)C12CCCCC2 (centres undefined)	1.0	2.6	10.4	0.6	9.8	-1.6
SMILES	M4 ag	M5 ag	M4 PAM	CHRM5 antagonist	M4 antag	M5 PAM
COc1ccc(CCNC(=O)CC2SC(N)=NC2=O)cc1OC (centres undefined)	0.7	-1.4	5.4	8.6	-0.8	0.2
COc1ccc(C(=O)Nc2cccnc2)cc1S(=O)(=O)N1CCOCC1	0.6	-0.4	3.9	11.0	-3.6	20.2*
O=C(OCc1ccccc1)c1ccc(NCc2cc(O)ccc2O)cc1	24.4	19.6	0.1	3.2	16.4	9.7
CCOC(=O)Cn1c(=O)oc2cc(S(=O)(=O)NCCc3ccc(C)cc3)ccc21	6.8	3.0	-5.9	5.0	-4.3	-5.7
CCOC(=O)C1=CNS(=O)(=O)NC1c1cccc(O)c1 (centres undefined)	1.2	-1.1	9.6	-12.0	-20.5	7.2
CCOc1ccc(CN2CCC(Cc3ccccc3)CC2)cc1	0.9	-20.6	-15.6	4.5	26.5*	-0.6
O=c1oc2c(CN3CCOCC3)c(O)ccc2c2c1CCC2	0.2	-2.6	5.5	0.9	13.3	-0.9
CCOc1cc(CNCCc2ccc(S(N)(=O)=O)cc2)cc(Cl)c1OCc1ccccc1	30.1	14.3	-4.7	21.2	46.0*	-18.9
CC(C)C(O)(C#CCN1CCCCC1)c1ccccc1 (centres undefined)	1.4	-5.7	-35.5	98.3*	97.6*	-15.0
CCOC(=O)c1ccc(N2C(=O)c3cccc4c(C(=O)O)ccc(c34)C2=O)cc1	0.4	3.0	4.1	-0.5	-5.0	2.1
O=C1N[C@H](Cc2ccccc2)COC(=O)[C@H](Cc2ccc(F)cc2)C/C=C\C[C@@H]1CC(=O)N(CCO)Cc1ccccc1	20.4	0.9	-9.1	10.0	2.2	-14.3
CC(=O)O[C@H]1C[C@@]2(C)[C@@H](C[C@@H](O)[C@H]3[C@@]4(C)CC[C@@H](O)[C@@H](C)[C@@H]4CC[C@@]32C)/C1=C(\CCC=C(C)C)C(=O)O	0.1	-1.6	-15.6	43.6*!	81.3*!	-18.9
COC(=O)c1c(-c2cccc(OC)c2)csc1N	1.0	-0.1	-4.2	-2.1	4.9	2.1
N#Cc1cc(C(=O)c2ccccc2O)cn(-c2nccs2)c1=O	70.8*	68.0*	-15.6	28.3*	36.3*	-20.6
O=S(=O)(Nc1nc2ccccc2[nH]1)c1ccc(Cl)cc1	4.7	-7.2	-28.9	49.6*	67.5*	-17.4
O=C(N/C(=C/c1cccc([N+](=O)[O-])c1)C(=O)N1CCCCC1)c1ccco1	1.7	-2.9	-3.7	32.1*	-5.8	-9.8
CCCCC[C@@H](C)N1C[C@H](COCc2ccccc2)Oc2cc(N3CC[C@H](N(C)C)C3)ccc2S1(=O)=O	9.8	1.8	0.1	9.4	6.0	-2.6
CCN1CCN(C(=O)/C(=C/c2cccs2)NC(=O)c2ccc(C)c(C)c2)CC1	4.0	-2.2	-0.5	0.9	2.0	0.1
COC(=O)[C@H](C)N(Cc1ccc(Cl)c(Cl)c1)S(=O)(=O)CCN1CCN(c2ccccc2)CC1	0.7	0.2	1.5	-3.1	2.4	3.8
CCC(C)N(C(=O)CN1C(=O)NC2(CCc3ccccc32)C1=O)C1CCS(=O)(=O)C1 (centres undefined)	3.6	1.4	3.7	14.8	0.1	3.9

Bioassay records (PubChem BioAssay)
